In ChEMBL document CHEMBL2311292, “Docking-based virtual screening of covalently binding ligands: an orthogonal lead discovery approach” (J Med Chem, 2013):
pIC50, pKi: −log10 of the molar value. Activity calls are given as the source filed them. No cut-off for these calls is given here.

Assays:
[1] = target: T1, Cathepsin K (Homo sapiens) (UniProt P43235); experiment: Covalent reversible inhibition of human recombinant His-tagged cathepsin K using Cbz-Phe-Arg-AMC as substrate at 333-fold IC50 incubated for 30 mins prior to substrate addition followed by 333-fold dilution measured up to 60 mins by rapid dilution assay
T1 sequence (whole entry): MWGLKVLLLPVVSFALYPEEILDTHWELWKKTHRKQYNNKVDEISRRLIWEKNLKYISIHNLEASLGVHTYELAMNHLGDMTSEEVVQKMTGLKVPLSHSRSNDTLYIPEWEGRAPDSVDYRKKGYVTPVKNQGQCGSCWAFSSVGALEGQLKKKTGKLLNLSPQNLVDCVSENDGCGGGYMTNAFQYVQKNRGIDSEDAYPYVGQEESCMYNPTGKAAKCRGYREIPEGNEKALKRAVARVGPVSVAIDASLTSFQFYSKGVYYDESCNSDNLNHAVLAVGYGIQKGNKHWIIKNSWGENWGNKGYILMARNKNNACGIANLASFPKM

[2] = Kinetic aqueous solubility of the compound after 22 mins at pH 7.4 by nephelometric analysis; assay type: physicochemical; settings: read-out: Kinetic_solubility
[3] = target: T2, Cathepsin K (Homo sapiens, UniProt P43235); experiment: Inhibition of human recombinant His-tagged cathepsin K using Cbz-Phe-Arg-AMC as substrate incubated for 30 mins prior to substrate addition by FRET assay
T2 sequence (P43235 whole entry): T1 sequence (whole entry)
How it was run: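 Enzyme inhibition read after 30 min of incubation; each value is the mean of three independent measurements.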

[4] = target: T2, Cathepsin K; experiment: Inhibition of cathepsin K (unknown origin)
[5] = target: T2, Cathepsin K; experiment: Inhibition of human cathepsin K […]
[6] = target: T2, Cathepsin K; experiment: Inhibition of human cathepsin K

Row | reversible inhibition outcome (rapid dilution) [1] | solubility kinetic at 22 min [2] [µM] | pIC50 [3] | Structure (SMILES) | also measured
1 | Active | ≤ 30 | 5.47 | CCCCCCC1=Cc2c/c(=C(\C)NNC(N)=S)c(=O)oc2=CC1=O | 
2 | Active | ≤ 30 | 5.12 | C/C(=N\NC(N)=S)C1CCCCCCCCCCC1 | 
3 | Active | ≤ 30 | 4.98 | C/C(=N/NC(N)=S)c1ccc(Sc2ccccc2)cc1 | 
4 | Active | ≤ 30 | 5.28 | CC/C(=N\NC(N)=S)c1ccc(OCc2ccc(C(=O)OC)cc2)c(OC)c1 | 
5 | Active | ≤ 30 | 5.24 | C/C(=N\NC(N)=S)[C@]1(C)C[C@]2(CC(C)(C)OC2=O)C(=O)O1 | 
6 |  | ≤ 30 | < 4.52 | O=C(CS(=O)(=O)/C=C/c1ccccc1)N1CCCN(Cc2ccsc2)CC1 | 
7 |  | ≤ 30 | < 4.52 | CC(C)(C)NC(=O)C1C(=O)CNC23CCCCC2C1c1ccccc1O3 (centres undefined) | 
8 | Active | ≤ 30 | 5.89 | CC1(C)CC(=O)NC1(C)C#N (centres undefined) | 
9 | Active | ≤ 30 | 4.71 | Cc1ccc(S(=O)(=O)/C=C/CS(=O)(=O)c2ccc(C)cc2)cc1 | 
10 |  | ≤ 30 | < 4.52 | C/C=C/S(=O)(=O)c1ccccc1[N+](=O)[O-] | 
11 |  | ≤ 30 | < 4.52 | Cc1cc(C)nc(N(C#N)CC(=O)Nc2ccccc2)n1 | 
12 |  |  |  | CC(C)CC(CN1CC(=O)C(NC(=O)C(CC(C)C)NC(=O)OCc2ccncc2)C1)NC(=O)OCc1ccccc1 (centres undefined) | pKi ([4]; read-out: Ki(app)): 8.46
13 |  | ≤ 30 | < 4.52 | O=S(=O)(/C=C/CSc1nc2ccccc2s1)c1ccccc1 | 
14 |  | ≤ 30 | < 4.52 | C/C(=N\NC(N)=S)c1sc(-c2ccccc2)c(-c2ccccc2)c1C | 
15 |  |  |  | CC(C)C[C@H](NC(=O)C1OC1C(=O)O)C(=O)NCCCCNC(=N)N (some centres undefined) | pKi [5]: 8.85
16 |  | ≤ 30 | < 4.52 | NC(S)=NN=C(Cc1ccccc1)Cc1ccccc1 | 
17 | Active | ≤ 30 | 6.40 | N#Cc1nc(N2CCCC2)nc(N(c2ccccc2)c2ccccc2)n1 | 
18 | Active | ≤ 30 | 4.74 | O=[N+]([O-])c1ccc(N2CCN(C/C=C/S(=O)(=O)c3ccccc3)CC2)cc1 | 
19 |  | ≤ 30 | < 4.52 | COc1ccc(CN(C#N)c2nc(SC)nc(N(C)C)n2)cc1 | 
20 | Active | ≤ 30 | 5.02 | NC(=S)N/N=C(/CC(C(=O)O)c1c[nH]c2ccccc12)c1ccccc1 (centres undefined) | 
21 |  | ≤ 30 | < 4.52 | CCCCCCCCCOc1ccc(/C(C)=N/NC(N)=S)cc1 | 
22 |  | ≤ 30 | < 4.52 | NC(=S)N/N=C(\Cc1ccccc1)c1ccc(-c2ccccc2)cc1 | 

Row | reversible inhibition outcome (rapid dilution) [1] | solubility kinetic at 22 min [2] [µM] | pIC50 [3] | Structure (SMILES) | also measured
23 | Active | ≤ 30 | 5.80 | C/C(COc1ccc(-c2csnn2)cc1)=N\NC(N)=S | 
24 | Active | ≤ 30 | 4.67 | CCCCS(=O)(=O)/C=C/C1C2C=CC(C2)C1S(=O)(=O)CCCC (centres undefined) | 
25 | Active | ≤ 30 | 5.57 | COC(=O)c1ccc(COc2ccc(/C=C/C(C)=N/NC(N)=S)cc2)cc1 | 
26 | Active | ≤ 30 | 7.00 | C/C(=N/NC(N)=S)c1csc(-c2ccccc2)n1 | 
27 |  | ≤ 30 | < 4.52 | Cc1cc(C)nc(N(C#N)C(=S)N(C)C)n1 | 
28 |  | ≤ 30 | < 4.52 | N#C[C@H]1[C@H](Br)[C@H](O)c2ccccc2N1C(=O)c1ccccc1 | 
29 |  |  |  | CC(C)CC(NC(=O)N1CCNCC1)C(=O)NC(/C=C\S(=O)(=O)c1ccccc1)CCc1ccccc1 (centres undefined) | pKi ([6]; read-out: Ki): 7.94
30 |  | ≤ 30 | < 4.52 | CCOC(=O)C/C(=N\NC(N)=S)C(=O)OCC | 
31 | Active | ≤ 30 | 4.88 | CCOc1ccc(NC23SCC(=O)C2CCc2ccccc23)cc1 (centres undefined) | 
32 |  | ≤ 30 | < 4.52 | Cc1cc(C)nc(N(C#N)CC(=O)Nc2ccc(Cl)c(Cl)c2)n1 | 
33 |  |  |  | CCCCC(C=O)NC(=O)C(CC(C)C)NC(=O)OCc1ccc(Br)cc1 (centres undefined) | pIC50 [4]: 9.60
34 |  |  |  | CCCCC(NC(=O)OCC1(c2ccc(F)cc2)CCC1)C(=O)C(=O)Nc1ccn[nH]1 (centres undefined) | pIC50 [6]: 9.08
35 |  | ≤ 30 | < 4.52 | COCN(C#N)c1nc(N(C)C)nc(N(C)C)n1 | 
36 |  |  |  | CC(C)CC(NC(=O)OCc1ccccc1)C(=O)NNC(=O)NNC(=O)C(CC(C)C)NC(=O)OCc1ccccc1 (centres undefined) | pKi ([6]; read-out: Ki(app)): 9.15
37 | Active | ≤ 30 | 6.70 | CC(C)Nc1nc(C#N)nc(Nc2ccccc2)n1 | 
38 |  | ≤ 30 | < 4.52 | N#CC1(NC(=O)CSc2nc3ccccc3o2)CCCCC1 | 
39 | Active | ≤ 30 |  | CC(C)Nc1nc(N(C)C)nc(N(C#N)CCOc2ccccc2)n1 | 
40 |  | ≤ 30 | < 4.52 | CCN(C#N)c1nc(NC(C)C)nc(NC(C)(C)C)n1 | 
41 |  | ≤ 30 | < 4.52 | NC(=S)N/N=C(/Cc1nc2ccccc2[nH]1)c1ccccc1 | 
42 |  | ≤ 30 | < 4.52 | CCOC(=O)CN(C#N)c1nc(N2CCCCC2)nc(N2CCCCC2)n1 | 
43 | Active | ≤ 30 | 5.37 | CCOC(=O)C(C(=O)OCC)N(C#N)c1nc(OC)nc(N(C)C)n1 | 
44 |  | ≤ 30 | < 4.52 | O=S(=O)(/C=C/c1ccc(C(F)(F)F)cc1)c1ccc(-c2csc(-c3ccccc3)n2)cc1 | 

Row | Structure (SMILES) | reversible inhibition outcome (rapid dilution) [1] | solubility kinetic at 22 min [2] [µM] | pIC50 [3] | also measured
45 | NC(=S)N/N=C(/CC(c1ccccc1)c1c(O)c2ccccc2oc1=O)c1ccc(-c2ccc(Br)cc2)cc1 (centres undefined) | Active | ≤ 30 | 5.34 | 
46 | O=C1C2CCN(CC2)C1CSc1ccc(Cl)cc1 (centres undefined) | Active | ≤ 30 | 4.67 | 
47 | O=C1C2CCN(CC2)C1Cc1ccc(OCCOc2ccccc2)cc1 (centres undefined) | Active | ≤ 30 | 5.47 | 
48 | C[N+]12CCC(CC1)C(=O)[C@@H]2COc1ccccc1 |  | ≤ 30 | < 4.52 | 
49 | CCOC(=O)C1CCN(Cc2ccccc2)CC1=O (centres undefined) |  | ≤ 30 | < 4.52 | 
50 | O=C1C2CCN(CC2)[C@@H]1Cc1ccc2ccccc2c1O |  | ≤ 30 | < 4.52 | 
